From ChEMBL document CHEMBL1156035, “(3R,5S,7as)-(3,5-Bis(4-fluorophenyl)tetrahydro-1H-oxazolo[3,4-c]oxazol-7a-yl)methanol, a novel neuroprotective agent” (J Med Chem, 2009)
Blank lines part the entries; values can stand above or below the molecule they belong to. Calls of active or inactive are those of the source. The calls are words filed in the database; no cut-off is given here.

Assays:
Bos taurus [1] = species: Bos taurus; experiment: Displacement of [3H](3R,5S,7as)-(3,5-bis(4-fluorophenyl)tetrahydro-1H-oxazolo[3,4-c]oxazol-7a-yl)methanol from bovine microtubule at 40 uM
In short: (§1)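 Competitive binding: microtubules were formed from bovine brain microtubule protein (2 mg/mL) in PEM buffer with 0.5 mM GTP. Conditions were 100 μM tritiated compound with 0–40 μM paclitaxel, or 20 μM [3H]paclitaxel with 0–400 μM competitor, at 37 °C for 10 min. Pellets were spun at 100000g for 4 min, dissolved in 0.1 M NaOH, and radioactivity and protein were measured.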

Bos taurus [2] = species: Bos taurus; experiment: Induction of bovine tubulin assembly assessed as microtubule formation at 25 uM after 30 mins by DAPI staining-based fluorescence assay in absence of GTP
In short: (§2)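 DAPI fluorescence assembly assay: bovine brain microtubule protein (containing MAPs) at 2 mg/mL in PEM buffer (0.1 M PIPES, 1 mM MgSO4, 1 mM EGTA, pH 6.9), 4% DMSO and 10 μM DAPI, without GTP, with varying compound concentrations. Plates were incubated 30 min at 37 °C and fluorescence was read. Values were corrected for a no-compound control and expressed relative to the maximum given by 25 μM paclitaxel.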

Bos taurus [3] = species: Bos taurus; experiment: Stabilization of bovine microtubule against cold-induced […] assessed as pelleted protein level at 20 uM by centrifugation assay
[4] = Neuroprotective effect against beta-amyloid (25-35)-induced cell death in Sprague-Dawley rat cortical neuron treated 2 hrs before beta-amyloid (25-35) challenge measured after 48 hrs by propidium iodide staining-based fluorescence microscopy; type: functional; conditions: Cortical neurone
In short: (§3)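 Rat cortical neurons from embryonic day 18 Sprague–Dawley fetuses, plated on poly-D-lysine and kept serum-free in DMEM/F12 with N2, were used after 5 days. Compound (0.5–60 nM) was added about 2 h before 10 μM Aβ25–35 or Aβ1–42, preaggregated 24 h at 37 °C in Tris pH 7.4. Vehicle DMSO was ≤0.04%. After 48 h, cells were stained 30 min with 20 μM propidium iodide and 150 nM calcein-AM. Live and dead cells were counted in 6–12 fields from duplicate dishes across at least two preparations (about 1500 cells). Student's t test was used.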

Bos taurus [5] = species: Bos taurus; experiment: Induction of bovine tubulin aggregation at 100 to 400 uM after 30 mins by electron microscopy
Bos taurus [6] = species: Bos taurus; experiment: Induction of bovine tubulin assembly assessed as microtubule formation at 100 to 400 uM after 30 mins by electron microscopy
Bos taurus [7] = species: Bos taurus; experiment: Induction of bovine tubulin assembly assessed as microtubule formation at 200 to 400 uM after 30 mins by DAPI staining-based fluorescence assay in absence of GTP; in short: as §2
Cortical neurone [8] = experiment: Neuroprotective effect against H2O2-induced cell death in Sprague-Dawley rat cortical neuron at 100 nM treated 2 hrs before H2O2 challenge measured after 48 hrs by propidium iodide staining-based fluorescence microscopy; type: functional
Cortical neurone [9] = experiment: Neuroprotective effect against beta-amyloid (1-42)-induced cell death in Sprague-Dawley rat cortical neuron at 0.5 to 60 nM treated 2 hrs before beta-amyloid (1-42) challenge measured after 48 hrs by propidium iodide staining-based fluorescence microscopy; type: functional; in short: as §3
Bos taurus [10] = species: Bos taurus; experiment: Stabilization of bovine microtubule against cold-induced […] assessed as pelleted protein level at 400 uM by centrifugation assay
Bos taurus [11] = species: Bos taurus; experiment: Induction of bovine tubulin assembly assessed as microtubule formation at 100 uM after 30 mins by DAPI staining-based fluorescence assay in absence of GTP; in short: as §2
Bos taurus [12] = species: Bos taurus; experiment: Induction of bovine tubulin assembly assessed as formation of pelleted protein at 100 to 400 uM after 30 mins by centrifugation assay relative to paclitaxel in presence of GTP
Cortical neurone [13] = experiment: Neuroprotective effect against paraquat-induced cell death in Sprague-Dawley rat cortical neuron at 100 nM treated 2 hrs before paraquat challenge measured after 48 hrs by propidium iodide staining-based fluorescence microscopy; type: functional
[14] = Apparent passive permeability from abluminal to luminal side of BBMEC at 10 uM up to 1.5 hrs; type: ADME, Bos taurus; conditions: cattle
In short: (§4)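 Bovine brain microvessel endothelial cell monolayers, confluent on 0.4 μm polycarbonate membranes coated with collagen and fibronectin, mounted in side-by-side diffusion chambers with PBSA. The donor side (luminal or abluminal) received 10 μM unlabeled compound plus trace tritiated compound. Receiver samples were taken at time points up to 90 min and counted by liquid scintillation.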

Cortical neurone [15] = experiment: Neuroprotective effect against staurosporine-induced cell death in Sprague-Dawley rat cortical neuron at 100 nM treated 2 hrs before staurosporine challenge measured after 48 hrs by propidium iodide staining-based fluorescence microscopy; type: functional
Bos taurus [16] = species: Bos taurus; experiment: Displacement of [3H]paclitaxel from bovine microtubule at 400 uM; in short: as §1
Cortical neurone [17] = experiment: Neuroprotective effect against thapsigargin-induced cell death in Sprague-Dawley rat cortical neuron at 100 nM treated 2 hrs before thapsigargin challenge measured after 48 hrs by propidium iodide staining-based fluorescence microscopy; type: functional
Bos taurus [18] = species: Bos taurus; experiment: Induction of P-gp-mediated rhodamine 123 uptake in BBMEC at 1 to 50 uM
In short: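 Primary bovine brain microvessel endothelial cells in 24-well plates were rinsed and equilibrated 10 min in warm PBSA. They were preincubated 30 min at 37 °C with compound at 1–50 μM, then given 5 μM rhodamine 123 for 2 h. Cells were rinsed with ice-cold PBS and lysed in 0.5% Triton X-100/0.2 M NaOH. Rhodamine 123 fluorescence was normalized to BCA protein. Cyclosporine A served as positive control.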

[19] = Apparent passive permeability from luminal to abluminal side of BBMEC at 10 uM up to 1.5 hrs; type: ADME, Bos taurus; conditions: cattle; in short: as §4

Activity (Bos taurus [1]): 42% | Activity (Bos taurus [2]): 20% | Activity (Bos taurus [3]): 79%
SMILES: CC(=O)O[C@H]1C(=O)[C@@]2(C)[C@H]([C@H](OC(=O)c3ccccc3)[C@]3(O)C[C@H](OC(=O)[C@H](O)[C@@H](NC(=O)c4ccccc4)c4ccccc4)C(C)=C1C3(C)C)[C@]1(OC(C)=O)CO[C@@H]1C[C@@H]2O

Activity (Bos taurus [5]): Active | Activity (Bos taurus [6]): inactive
SMILES: OCC12CO[C@H](c3ccc(F)cc3)N1[C@@H](c1ccc(F)cc1)OC2 (relative stereo)
EC50 [4]: 50 nM

Activity (Bos taurus [7]): inactive | Activity (Bos taurus [10]): 9% | Activity (Bos taurus [11]): Active | Activity (Bos taurus [12]): 10% | Activity (Bos taurus [5]): Active | Papp at 1.5 h, 10 µM [14]: 244 ×10⁻⁶ cm/s | Activity (Bos taurus [16]): 40% | Activity (Bos taurus [18]): inactive | Papp at 1.5 h, 10 µM [19]: 286 ×10⁻⁶ cm/s | Activity (Bos taurus [6]): inactive
SMILES: OC[C@]12CO[C@H](c3ccc(F)cc3)N1[C@H](c1ccc(F)cc1)OC2
Activity (Cortical neurone [8]): Active | Activity (Cortical neurone [9]): Active | EC50 [4]: 5 nM | Activity (Cortical neurone [13]): Active | Activity (Cortical neurone [15]): Active | Activity (Cortical neurone [17]): Active

Activity (Bos taurus [5]): Active | Activity (Bos taurus [6]): inactive
SMILES: OCC1(CO)COC(c2ccc(F)cc2)N1 (stereo not given)
EC50 [4]: 40 nM
